PGC1a acetyl inh – PGC1a acetylation modulation, inhibitor mode; AID 651687; U2OS PGC1a acetylation, AlphaScreen anti-acetyl-lysine; with virally co-expressed GCN5 acetyltransferase; inhibition, % at 15.6 µM; 350,000 compounds, 0.17% hits;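 active means every replicate shows inhibition of at least 40%; inconclusive means mean inhibition at least 40% but some replicate below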
PAX8 inh HTS – lowers PAX8-driven luciferase in RMG-I cells | 360,000 compounds, 1.2% hits | inhibition, % at 12.6 µM | RMG-I TPO-luciferase reporter, SteadyGlo, 24 h;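 active means mean replicate inhibition at least 60% with every replicate also reaching 60%; inconclusive means only one of the two criteria is met; inactive means mean below 60% and not all replicates reaching 60%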;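 further: luciferase light reporting Pax8 driven TPO promoter activity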
EWS-Fli block – blocks EWS/Fli oncoprotein-driven transcription. 350,000 compounds, 0.67% hits. inhibition, % at 12.6 µM. A673 NR0B1-luciferase reporter, viability-normalised;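 active means mean inhibition of at least 50% after viability correction, with every replicate also passing that limit; inconclusive means mean reaches 50% but only one of two replicates passes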;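 further: firefly luciferase signal divided by Alamar Blue viability fluorescence both relative to DMSO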
Xi reactivation – activators of X-chromosome reactivation in mouse fibroblasts; XiGFP mouse fibroblasts, % GFP-positive cells imaging, 3 d; cells co-treated with 5-aza-dC sensitizer; scaled so ellipticine positive control = 100%; activation, % at 7.58 µM; 360,000 compounds, 0.055% hits; AID 743238;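 active means mean normalized replicate activation at least 10% and every replicate at or above 10%; inconclusive means only one of the two criteria met; inactive means mean below 10% and not all replicates reach 10%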
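System: XiGFP fibroblasts, SV40-immortalized. Medium: DMEM plus 5-aza-dC sensitizer. Doses: single point. Timing: 3 d treatment, 15 min room-temperature fixation. Control set: ellipticine 6 µM.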
MLL AF4-AF9 inh – inhibitors of human MLL-AF4/AF9 interaction; inhibition, % at 10 µM; AlphaScreen, biotin-AF4 peptide binding to FLAG-AF9; 350,000 compounds, 0.47% hits;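 active means every replicate reaching a set inhibition limit, whatever the replicate mean, cut at about 25% in these data; inconclusive means mean inhibition reaches that limit but some replicates miss it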
Target sequence (P42568 whole entry, looked up): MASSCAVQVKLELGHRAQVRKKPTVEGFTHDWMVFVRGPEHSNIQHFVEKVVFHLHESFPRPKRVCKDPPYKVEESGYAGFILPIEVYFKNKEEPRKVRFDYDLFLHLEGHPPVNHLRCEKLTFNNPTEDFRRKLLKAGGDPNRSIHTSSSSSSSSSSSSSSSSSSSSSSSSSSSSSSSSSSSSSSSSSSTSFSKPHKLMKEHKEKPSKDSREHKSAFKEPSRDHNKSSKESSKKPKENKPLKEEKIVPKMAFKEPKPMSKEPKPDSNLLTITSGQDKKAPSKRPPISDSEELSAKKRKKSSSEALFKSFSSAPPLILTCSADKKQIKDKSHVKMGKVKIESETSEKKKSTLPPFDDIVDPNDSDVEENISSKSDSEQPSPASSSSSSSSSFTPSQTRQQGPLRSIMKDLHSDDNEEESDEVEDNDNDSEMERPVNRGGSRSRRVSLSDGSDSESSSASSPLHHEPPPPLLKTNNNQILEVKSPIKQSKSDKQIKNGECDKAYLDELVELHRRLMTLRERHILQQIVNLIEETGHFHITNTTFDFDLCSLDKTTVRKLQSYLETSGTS
INS-1E GSIS act – GLuc luminescence reporter in INS-1E cells, primary screen for activators of glucose-dependent secretion of insulin. 370,000 compounds, 0.61% hits. activation, % at 16.6 µM. INS-1E GLuc reporter insulin secretion, 2-3 h;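 active means lowest replicate activation of at least 40%, so every replicate reaches that level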
Hits are given with their value; i = inactive; ? = inconclusive; nt = no result given. Compounds with a hit are over-represented: about 2.1% of the library has one in this group of screens.

SMILES	PGC1a acetyl inh	PAX8 inh HTS	EWS-Fli block	Xi reactivation	MLL AF4-AF9 inh	INS-1E GSIS act
Cc1cccc(C)c1-n1nnnc1C1(C)CCC(=O)N1Cc1cccs1 (centres undefined)	nt	i	i	i	i	53
C[C@H](CO)N1C[C@H](C)[C@H](CN(C)Cc2ccccc2)Oc2ccc(N(C)C)cc2C1=O	i	i	i	i	i	i
COC(=O)[C@]1(Cc2ccccc2)N[C@H](CN(C)C(=O)Nc2ccc(C)cc2)[C@@H]2C(=O)N(C)C(=O)[C@@H]21	nt	i	i	i	i	65.4
Cc1ccc(C(=O)NCC(=O)Nc2ccc3c(c2)CCC3)cc1	i	nt	i	i	i	i
CCCNC(=O)C1(C)CCN(C(=O)c2cccc(OC(F)(F)F)c2)C1 (centres undefined)	i	i	i	i	i	i
COc1ccc2c3c(n(C)c2c1)[C@@H](CO)N(C(=O)c1cccnc1)CC31CN(C)C1	i	nt	i	i	i	i
O=C(Nc1ccc(Cl)c(Cl)c1)Nc1nc(-c2ccccc2)cs1	i	i	nt	i	nt	166
CS(=O)(=O)c1nc(S(=O)(=O)c2ccc(Cl)cc2)c(N2CCCCCC2)s1	i	i	i	i	i	47
Cn1c2ccccc2c(=O)c2ccc(C#CC3(N)CCCCC3)cc21	nt	i	i	i	i	i
C[C@H](CO)N1C[C@H](C)[C@H](CN(C)Cc2ccc(C(F)(F)F)cc2)OCCCC[C@H](C)Oc2ccc(NC(=O)c3ccccc3)cc2C1=O	i	90.4	i	i	i	i
Cc1nnc(C)c2c(C)n(C(c3ccccc3)c3ccccc3)c(C)c12	i	nt	i	nt	30.2	i
C[C@@H]1CN([C@@H](C)CO)C(=O)c2cc(NC(=O)Nc3ccc(C(F)(F)F)cc3)ccc2O[C@@H](C)CCCCO[C@@H]1CN(C)Cc1ccncc1	i	83.5	i	i	i	i
CCOc1ccc(NC(=O)CC2C(=O)N(c3ccc(OC)cc3)C(=O)N2CCc2cccs2)cc1 (centres undefined)	nt	i	i	i	i	nt
COc1ccc(-c2nc3ccccc3n2Cc2ccc(C)cc2)cc1	i	nt	nt	nt	nt	i
Cc1c(C(=O)NC(=S)Nc2ccccc2N2CCCC2)cccc1[N+](=O)[O-]	nt	i	77.4	i	i	i
CCOC(=O)C1=C(C)Nc2ccccc2N=C1N	i	i	i	i	i	i
CC(C)(C)C(=O)/C(=C/c1ccncc1)n1cncn1	nt	70	i	i	i	i
FC(F)(F)c1cccc(CC2CN(Cc3ccccc3)Cc3ccccc3N2c2cc(Cl)cc(Cl)c2)c1 (centres undefined)	i	i	75.8	i	i	nt
COc1ccc2c(c1)C(NC(=O)C(F)(F)F)CC2=O (centres undefined)	nt	i	nt	nt	nt	nt
Cc1cc(C(=O)Nc2ccc3c(c2)C(=O)N(C)[C@H]2CC[C@@H](CC(=O)NCc4ccc(-c5ccccc5)cc4)O[C@H]2CO3)no1	nt	91	i	i	i	i
CCOC(=O)C1=C(C)N=c2s/c(=C/c3ccc(OCC(=O)O)cc3)c(=O)n2C1c1cc(OC)c(OC)c(OC)c1 (centres undefined)	i	i	i	i	i	i
CN(C[C@H]1N[C@@H](CO)[C@@H]1c1ccc(C2=CCCC2)cc1)C(=O)c1ccncc1	i	81	i	i	nt	i
C[C@@H]1CCCCO[C@@H](CN(C)Cc2ccc(Cl)c(Cl)c2)[C@H](C)CN([C@@H](C)CO)C(=O)c2cc(NS(=O)(=O)c3cccs3)ccc2O1	i	71	i	i	i	i
COc1cc(/C=C2\CCC(C3CCCC3)C2=O)cc(OC)c1OC (centres undefined)	nt	i	i	i	i	nt
Cc1cc(N2CCN(C)CC2)nc2ccc(NC(=S)NCCCN3CCc4ccccc4C3)cc12	i	i	i	i	i	i
SMILES	PGC1a acetyl inh	PAX8 inh HTS	EWS-Fli block	Xi reactivation	MLL AF4-AF9 inh	INS-1E GSIS act
O=C(C1CCC1)N1CC(=O)N2[C@H](CO)[C@@H](c3ccc(C#Cc4cccc(F)c4)cc3)[C@H]2C1	i	i	i	i	i	i
C[C@@H]1CN([C@@H](C)CO)S(=O)(=O)c2ccc(-c3ccc(C(=O)N(C)C)cc3)cc2O[C@@H]1CN(C)C(=O)Nc1ccccc1F	i	i	i	i	i	i
CCS(=O)(=O)N1CCC2(CC1)CN(C(=O)Nc1c(C)noc1C)[C@@H](CO)c1[nH]c3cc(OC)ccc3c12	i	nt	i	i	i	i
COC(=O)c1ccc2c(c1)NC(=O)C(N(CC(C)C)CC(C)C)S2 (centres undefined)	i	i	i	i	i	45.8
C[C@@H]1CN([C@@H](C)CO)S(=O)(=O)c2ccc(C3=CCCC3)cc2O[C@@H]1CN(C)Cc1ccccc1	i	nt	i	i	i	i
COc1ccc(-n2c(C)cc(C3=NNC(=NC4CC4)SC3)c2C)cc1	i	i	i	i	i	i
COc1ccc(NC(=O)Nc2cccc3c2O[C@@H](CN(C)C(=O)Nc2ccc(C(F)(F)F)cc2)[C@@H](C)CN([C@@H](C)CO)C3=O)cc1	i	i	i	i	nt	i
Cc1ccc(C)c(NC(=O)c2ccc3ccccc3n2)c1	i	nt	nt	nt	nt	i
COc1ccc(CNC(=O)C[C@@H]2CC[C@@H]3[C@H](COc4ccc(NC(C)=O)cc4C(=O)N3C)O2)cc1	i	i	i	i	i	i
COc1ccc(C(=O)NCC2OCCc3ccccc32)cc1OC (centres undefined)	nt	i	i	i	i	i
CCc1ccc(-c2nc(C(N)=O)c3[nH]c(=O)n(-c4ccccc4OC)c3n2)cc1	i	i	62.7	i	i	nt
CC(C)[C@@H](C(=O)NC1CCN(Cc2ccccc2)CC1)N1C(=O)N2CCc3c([nH]c4ccccc34)[C@@]2(C)C1=O	i	nt	i	nt	27	nt
COCC(=O)N1CC2(CCN(Cc3cncnc3)CC2)c2c(n(C)c3cc(OC)ccc23)[C@@H]1CO	nt	nt	nt	i	nt	i
C[C@@H]1CCCCO[C@H](CN(C)Cc2ccc(C(=O)Nc3ccccc3N)cc2)[C@@H](C)CN([C@H](C)CO)C(=O)c2cc(NS(=O)(=O)c3ccccc3)ccc2O1	i	i	i	i	i	i
COc1ccc(C[C@H]2CN3C(=NC[C@@H]3C(C)C)N2CCNC(=O)CCC2CCCCC2)cc1	i	i	i	i	nt	i
CCOC(=O)/C(=C\c1cccnc1)C(=O)c1cc(C(C)=O)c(Nc2ccccc2)s1	84	nt	nt	nt	nt	nt
CNC[C@H]1Oc2ccc(NS(=O)(=O)c3ccc(OC)cc3)cc2CC(=O)N([C@H](C)CO)C[C@@H]1C	i	i	i	i	i	i
C[C@H](CO)N1C[C@H](C)[C@H](CN(C)C)Oc2cc(-c3cccnc3)ccc2S1(=O)=O	i	nt	i	i	i	i
O=C(NC(=S)Nc1ccccc1N1CCCC1)c1cccs1	50.8	i	i	i	i	i
Cn1c2ccccc2c(=O)c2cc(C#CC3(O)CCCCC3)ccc21	i	i	68	i	i	i
